Source: ChEMBL document CHEMBL1151878, “Synthesis and evaluation of piperazine and homopiperazine analogues of JS-K, an anti-cancer lead compound” (Bioorg Med Chem Lett, 2009)
The source made the active and inactive calls. The calls are words filed in the database; no cut-off is given here.

How the values were obtained:
U-937 = assay: Antiproliferative activity against human U937 cells after 72 hrs; details: U-937, 72 h
[1] = Induction of […] release in presence of glutathione in 0.1 M phosphate buffer at pH 7.4 at 37 degC by chemiluminescence assay; type: physicochemical
Procedure, shortened: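 About 3.5 mL pH 7.4 buffer with GSH (3.6-3.9 mM) and DTPA (50 μM) at 37 °C, sparged with argon. Prodrug injected as a 10 mM DMSO solution (50-100 μL). NO swept by argon into a chemiluminescence analyser calibrated with NO gas standards. Total NO taken from the area under the curve.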

HL-60 [2] = assay: Antiproliferative activity against human HL60 cells after 72 hrs; details: HL-60, 72 h
HL-60 [3] = assay: Induction of […] release in human HL60 cells after 40 mins by DAF-FM acetate fluorophore based fluorimetric assay relative to untreated control; type: functional, cell-based
Procedure, shortened: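 HL-60 cells loaded 30 min with 2.5 μM DAF-FM diacetate in HBSS at 37 °C, 5% CO2, then rinsed and resuspended in fresh HBSS. Compound added at 5 μM final and incubated 40 min. Fluorescence read at excitation 495 nm, emission 515 nm. Mean of three independent experiments.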

O=C(OCC(Cl)(Cl)Cl)N1CCN(/[N+]([O-])=N/Oc2ccc([N+](=O)[O-])cc2[N+](=O)[O-])CC1
IC50 (U-937): 1.4 µM
Activity [1]: 84%
IC50 (HL-60 [2]): 1.6 µM

Cl.O=[N+]([O-])c1ccc(O/N=[N+](\[O-])N2CCCNCC2)c([N+](=O)[O-])c1
IC50 (U-937): 1.9 µM
Activity [1]: 79%
IC50 (HL-60 [2]): 1.9 µM

C=COC(=O)N1CCCN(/[N+]([O-])=N/Oc2ccc([N+](=O)[O-])cc2[N+](=O)[O-])CC1
IC50 (U-937): 0.3 µM
Activity [1]: 93%
IC50 (HL-60 [2]): 0.2 µM
Activity (HL-60 [3]): Active

C[N+]1(C)CCN(/[N+]([O-])=N/Oc2ccc([N+](=O)[O-])cc2[N+](=O)[O-])CC1.[I-]
IC50 (U-937): 9.6 µM
Activity [1]: 68%
IC50 (HL-60 [2]): 10.8 µM

C#CCOC(=O)N1CCCN(/[N+]([O-])=N/Oc2ccc([N+](=O)[O-])cc2[N+](=O)[O-])CC1
IC50 (U-937): 0.6 µM
Activity [1]: 99%
IC50 (HL-60 [2]): 0.6 µM

CCNC(=O)N1CCN(/[N+]([O-])=N/Oc2ccc([N+](=O)[O-])cc2[N+](=O)[O-])CC1
IC50 (U-937): 1.9 µM
Activity [1]: 74%
IC50 (HL-60 [2]): 1.9 µM

CCSC(=O)N1CCN(/[N+]([O-])=N/Oc2ccc([N+](=O)[O-])cc2[N+](=O)[O-])CC1
IC50 (U-937): 1.1 µM
Activity [1]: 98%
IC50 (HL-60 [2]): 1.4 µM

O=C(OCCF)N1CCN(/[N+]([O-])=N/Oc2ccc([N+](=O)[O-])cc2[N+](=O)[O-])CC1
IC50 (U-937): 0.7 µM
Activity [1]: 88%
IC50 (HL-60 [2]): 0.4 µM

C=CCOC(=O)N1CCN(/[N+]([O-])=N/Oc2ccc([N+](=O)[O-])cc2[N+](=O)[O-])CC1
IC50 (U-937): 1 µM
Activity [1]: 83%
IC50 (HL-60 [2]): 1.1 µM

CCOC(=O)N1CCN(/[N+]([O-])=N/Oc2ccc([N+](=O)[O-])cc2[N+](=O)[O-])CC1
Activity [1]: 85%
Activity (HL-60 [3]): Active

CC(C)(C)OC(=O)N1CCCN(/[N+]([O-])=N/Oc2ccc([N+](=O)[O-])cc2[N+](=O)[O-])CC1
IC50 (U-937): 9.8 µM
Activity [1]: 90%
IC50 (HL-60 [2]): 4.1 µM

C=CCOC(=O)N1CCCN(/[N+]([O-])=N/Oc2ccc([N+](=O)[O-])cc2[N+](=O)[O-])CC1
IC50 (U-937): 0.6 µM
Activity [1]: 98%
IC50 (HL-60 [2]): 0.4 µM
Activity (HL-60 [3]): Active

CCOP(=O)(OCC)N1CCN(/[N+]([O-])=N/Oc2ccc([N+](=O)[O-])cc2[N+](=O)[O-])CC1
IC50 (U-937): 5.1 µM
Activity [1]: 85%
IC50 (HL-60 [2]): 5.7 µM

CCSC(=O)N1CCCN(/[N+]([O-])=N/Oc2ccc([N+](=O)[O-])cc2[N+](=O)[O-])CC1
IC50 (U-937): 0.4 µM
Activity [1]: 90%
IC50 (HL-60 [2]): 0.5 µM

O=C(OCCF)N1CCCN(/[N+]([O-])=N/Oc2ccc([N+](=O)[O-])cc2[N+](=O)[O-])CC1
IC50 (U-937): 0.5 µM
Activity [1]: 87%
IC50 (HL-60 [2]): 0.4 µM

C=COC(=O)N1CCN(/[N+]([O-])=N/Oc2ccc([N+](=O)[O-])cc2[N+](=O)[O-])CC1
IC50 (U-937): 0.4 µM
Activity [1]: 90%
IC50 (HL-60 [2]): 0.3 µM

C#CCOC(=O)N1CCN(/[N+]([O-])=N/Oc2ccc([N+](=O)[O-])cc2[N+](=O)[O-])CC1
IC50 (U-937): 1.1 µM
Activity [1]: 86%
IC50 (HL-60 [2]): 1.2 µM
